Measurements as given in paper PMC3032084 (Nature chemical biology, 2009).
“Also recorded” adds a separate entry of the source.

Key:
[1] = target: YFP-labeled PTHR (UniProt Q03431); assay: FRET or BRET
[2] = target: PTHR variant that lacks the N domain and is tagged extracellularly with GFP; assay: FRET or BRET
[3] = target: T1, PTHR (GFP-N-PTHR) (Homo sapiens, UniProt Q03431); format: binding; settings: for ligand dissociation after washout: GFP fluorescence recovery after rapid removal of ligand; for decrease in GFP emission: saturating concentration (15 μM), hormone binding to receptor
T1 sequence (Q03431 27-593): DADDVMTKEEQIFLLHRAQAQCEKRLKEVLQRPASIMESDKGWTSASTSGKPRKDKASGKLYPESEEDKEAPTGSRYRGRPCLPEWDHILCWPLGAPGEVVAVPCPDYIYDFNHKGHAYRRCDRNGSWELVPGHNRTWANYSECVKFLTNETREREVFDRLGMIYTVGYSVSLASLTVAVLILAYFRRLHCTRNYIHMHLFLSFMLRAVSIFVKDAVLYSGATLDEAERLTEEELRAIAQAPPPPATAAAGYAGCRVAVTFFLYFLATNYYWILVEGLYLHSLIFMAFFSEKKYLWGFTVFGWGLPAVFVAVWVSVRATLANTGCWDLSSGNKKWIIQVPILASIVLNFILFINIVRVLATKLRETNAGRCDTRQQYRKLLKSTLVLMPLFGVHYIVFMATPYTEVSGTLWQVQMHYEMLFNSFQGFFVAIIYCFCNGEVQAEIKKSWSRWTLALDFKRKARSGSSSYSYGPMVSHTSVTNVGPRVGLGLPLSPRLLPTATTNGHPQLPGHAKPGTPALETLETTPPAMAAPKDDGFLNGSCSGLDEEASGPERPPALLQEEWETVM

[4] = target: T2, PTHR co-expressed with DN-Gs (Homo sapiens, UniProt Q03431); assay: Ligand dissociation by FRET with co-expressed dominant-negative Gαs; format: binding; settings: co-expression of DN-Gs
T2 sequence (Q03431 27-593): T1 sequence (Q03431 27-593)

[5] = system: Rab5-GFP; assay: Co-localization of ligand with Rab5-GFP early endosomes; format: cell-based; settings: Rab5-GFP-transfected cells
Method in brief: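 Live HEK293 cells transfected with Rab5-GFP were imaged at room temperature 48 h post-transfection by spinning-disc confocal microscopy. Cells were washed with HEPES buffer containing 0.1% BSA. TMR-labelled ligand was added and removed by perfusion. Z-stacks were taken at 0.3-μm steps. Co-localization was scored by Pearson's correlation coefficient.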

[6] = system: Gαs-GFP; assay: Live cell confocal co-localization of ligand with Gαs-GFP; format: cell-based; settings: TMR-labeled ligand, after washout
[7] = system: adenylyl cyclases; assay: Co-localization of ligand with BODIPY-Fsk labeled adenylyl cyclases; format: cell-based; settings: cells transiently transfected with PTHR
Method in brief: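 HEK293 cells transiently transfected with PTHR. Cellular adenylyl cyclases labeled with BODIPY-labeled forskolin, which labels all cells. A TMR-labeled test peptide ligand marks only the PTHR-expressing cells. After ligand binding, the distribution of the BODIPY-Fsk signal is compared with the ligand signal (internalized punctae vs diffuse) by live-cell fluorescence imaging.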

[8] = system: early endosomal antigen 1 (EEA-1); assay: Co-localization of ligand with GFP-tagged EEA-1; format: cell-based; settings: data not shown
[9] = system: GFP-N-PTHR; assay: Live cell confocal co-localization of ligand with GFP-N-PTHR; format: cell-based; settings: TMR-labeled ligand, after washout
[10] = system: Rab7-GFP; assay: Co-localization of ligand with Rab7-GFP late endosomes; format: cell-based; settings: even after 30 min of incubation
[11] = system: cAMP via PTHR in HEK293 cells; assay: cAMP accumulation/degradation by FRET sensor Epac-CFP/YFP; format: cell-based; settings: PTHrP1–36 100 nM, PTH1–34 text 1−10 nM
[12] = target: T3, PTHR (PTHR-CFP/YFP) (Homo sapiens, UniProt Q03431); assay: PTHR activation/deactivation by intramolecular FRET; format: cell-based; settings: PTHR-CFP/YFP FRET after washout
T3 sequence (Q03431 27-462 limits assumed): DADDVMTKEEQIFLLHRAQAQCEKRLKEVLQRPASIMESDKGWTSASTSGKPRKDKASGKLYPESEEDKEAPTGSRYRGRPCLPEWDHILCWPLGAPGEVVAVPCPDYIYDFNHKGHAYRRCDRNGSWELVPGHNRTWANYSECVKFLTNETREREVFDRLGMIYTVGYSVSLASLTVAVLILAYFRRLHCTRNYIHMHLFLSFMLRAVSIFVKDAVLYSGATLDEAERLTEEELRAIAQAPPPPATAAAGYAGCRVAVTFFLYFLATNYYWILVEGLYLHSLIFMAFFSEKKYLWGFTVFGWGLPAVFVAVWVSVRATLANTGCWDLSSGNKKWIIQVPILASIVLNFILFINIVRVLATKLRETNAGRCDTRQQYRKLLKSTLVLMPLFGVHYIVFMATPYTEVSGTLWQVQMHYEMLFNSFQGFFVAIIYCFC

[13] = target: PTHR N-terminally tagged with green fluorescent protein (UniProt Q03431); assay: FRET or BRET
[14] = system: PTHR; settings: membranes, ref [6]; cited from earlier work

## Gs-CFP (Gαs/Gβ1/Gγ2-CFP) (from UniProt P63092 1-394; P62873 1-340; P59768 1-71) (complex; other documents disagree on this pair)
[1]
  tau, PTHR-Gs dissociation (turn off) after washout of PTHrP(1-36): 48.1 s
  tau, PTHR-Gs interaction (switch on) with PTH(1-34): 0.96 s
  tau, PTHR-Gs interaction (switch on) with PTHrP(1-36): 1.58 s

## M-PTH(1-14) labelled with tetramethylrhodamine (peptide)
[2]
  tau, dissociation (single step): 15.8 s

## PTH1–34-TMR: PTH ligand tagged at Lys13 with tetramethylrhodamine
[3]
  ligand dissociation after washout: most of the ligand remaining bound to the receptor after washout
  decrease in GFP emission: ~ 20%
[4]
  effect of DN-Gs on ligand release: no effect
[5]
  co-localization with Rab5-labeled endosomes: all of the internalized PTH1–34-TMR co-localized with Rab5-labeled endosomes
[6]
  co-localization with Gαs-GFP: strong co-localization with both GFP-N-PTHR and Gas-GFP; also recorded: persisted over a period of 30 min in endosomes but not at the cell surface
[7]
  BODIPY-Fsk (adenylyl cyclase) distribution/co-localization with ligand: strongly co-localized with the ligand as internalized punctae
[8]
  co-localization with EEA-1-GFP: also co-localized with the early endosomal antigen 1 (EEA-1)
[9]
  co-localization with GFP-N-PTHR: strong co-localization with both GFP-N-PTHR and Gas-GFP; also recorded: little or no TMR fluorescence from PTH1–34-TMR was detected at the cell surface; also recorded: remained closely associated during receptor internalization
[10]
  co-localization with Rab7-GFP: No co-localization

## PTH1–84: PTH is represented by PTH1–84
[11]
  Epac-FRET (cAMP) signal after ligand washout: remained fully stable after washout
[12]
  persistence of active receptor state after ligand removal: stable active state that persisted well after removal of ligand

## PTH(1-34) tagged at Lys13 with tetramethylrhodamine (peptide)
[13]
  koff, fast step (intercept): 0.46 s⁻¹
  tau fast, dissociation (turn off): 1.5 s
  tau slow, association (switch on): 1.15 s

## PTHrP1–36-TMR: TMR-labeled PTHrP1–36
[3]
  ligand dissociation after washout: complete dissociation of the ligand from the receptor
  decrease in GFP emission: ~ 20%
[6]
  co-localization with Gαs-GFP: did not co-localize with either GFP-N-PTHR or Gαs-GFP; also recorded: only ligand-containing vesicles are observed
[7]
  BODIPY-Fsk (adenylyl cyclase) distribution/co-localization with ligand: the labeled forskolin remained diffuse
[9]
  co-localization with GFP-N-PTHR: did not co-localize with either GFP-N-PTHR or Gαs-GFP; also recorded: alone is detected as small puntae at internalized sites

## ^125I-PTH1–34: radioligand of PTH1–34
[14]
  stability of radioligand binding with GTPγS: remains mostly stable in the presence of GTPγS

## ^125I-PTHrP1–36: radioligand of PTHrP1–36
[14]
  stability of radioligand binding with GTPγS: mostly destabilized by GTPγS
